The values below come from ChEMBL document CHEMBL3217692, “Synthesis and cytotoxicity evaluation of novel pyrido[3,4-d]pyrimidine derivatives as potential anticancer agents” (2012).

The structures appear in SMILES notation.

Common to all, as to assay type: functional
One assay has as its system MCF7. Description: Cytotoxicity against human MCF7 cells assessed as cell growth at 10 uM after 48 hrs by sulforhodamine B assay relative to control. The conditions noted are these: MCF7, 48 h, read-out: Activity. In outline: (§1)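 Adherent cells were grown in RPMI 1640 with 5% FBS and 2 mM L-glutamine, seeded at 5000–40 000 cells/well by doubling time, and held 24 h at 37 °C, 5% CO2 before drug. Time-zero plates were TCA-fixed. Compound in DMSO, single dose 10 μM, 48 h. Cells were fixed with cold TCA (final 10%, 60 min, 4 °C) and stained with 0.4% SRB. Bound dye was dissolved in 10 mM Tris base and read at 515 nm. Percent growth was derived from time-zero, control and treated absorbances.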

Assay [1] is described as follows: Cytotoxicity against human UO31 cells assessed as cell growth at 10 uM after 48 hrs by sulforhodamine B assay relative to control. The conditions noted are these: UO-31, 48 h, read-out: Activity. In outline:
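NCI-60 single-dose screen. Cells were grown in RPMI 1640 with 5% FBS and 2 mM L-glutamine, seeded at 5000–40 000 cells/well according to doubling time, and pre-incubated 24 h at 37 °C, 5% CO2. Time-zero plates were TCA-fixed at dosing. Compound in DMSO was given at 10 μM for 48 h. Cells were then fixed in cold TCA, stained with 0.4% SRB, solubilised in 10 mM Tris base and read at 515 nm. Growth % was calculated from time-zero, control and treated absorbances.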

The test system of the next assay is MDA-MB-468. Description: Cytotoxicity against human MDA-MB-468 cells assessed as cell growth at 10 uM after 48 hrs by sulforhodamine B assay relative to control. The conditions noted are these: MDA-MB-468, 48 h, read-out: Activity. In outline:
as §1

Consider `COc1nccc2c(-c3ccc(Cl)cc3)nc(N)nc12`, for which the results for the growth at 10 µM (with MCF7; in assay [1]; in the assay on MDA-MB-468) were 75.3%, 86.2% and 90.3%, respectively.
For `Nc1nc(Nc2ccc(Cl)cc2)c2ccnc(O)c2n1`, in that order: 81%, 54.5% and 135%.
For `Nc1nc(Sc2ccccc2)c2ccnc(O)c2n1`, in that order: 91.6%, 86.8% and 120%.
The like results for `Nc1nc(-c2ccc(Cl)cc2)c2ccnc(O)c2n1` were, in that order, 94.1%, 96.9% and 108%.
Turning to `COc1ccc(-c2nc(N)nc3c(O)nccc23)cc1`, the results for the growth at 10 µM (with MCF7; in assay [1]; in the assay with MDA-MB-468) were 95.7%, 94.6% and 110%, respectively.
The like results for `Nc1nc(-c2ccccc2)c2ccnc(O)c2n1` were, in that order, 111%, 91.9% and 101%.
For `COc1ccc(Nc2nc(N)nc3c(OC)nccc23)cc1`, in that order: 73%, 57.7% and 76.3%.
The like results for `Nc1nc(Nc2ccccc2)c2ccnc(O)c2n1` were, in that order, 80.8%, 73.7% and 126%.
On to `COc1nccc2c(Nc3ccc(Cl)cc3)nc(N)nc12`, for which the growth at 10 µM in the assay on MCF7 stood at 62.2%; in assay [1] it was 42.9%; in the assay on MDA-MB-468, 60%.
For `COc1ccc(Nc2nc(N)nc3c(O)nccc23)cc1`, the growth at 10 µM stood at 79.7% with MCF7, 64.6% in assay [1] and 118% in the assay on MDA-MB-468.
For `COc1nccc2c(Nc3ccccc3)nc(N)nc12`, in that order: 78.5%, 88.3% and 56.5%.
For `Nc1nc(-c2cccc(F)c2)c2ccnc(O)c2n1`, in that order: 83.3%, 117% and 107%.
The like results for `COc1ccc(-c2nc(N)nc3c(OC)nccc23)cc1` were, in that order, 86.3%, 108% and 97.9%.
Turning to `COc1nccc2c(-c3ccccc3)nc(N)nc12`, the growth at 10 µM in the assay on MCF7 is 96.5%; in assay [1] it was 93.8%; with MDA-MB-468 it was 98.2%.
For `COc1nccc2c(Sc3ccccc3)nc(N)nc12`, in that order: 91.9%, 75.3% and 112%.
